The test system of test [1] is Enterococcus faecalis. Kind of test: In vitro antibacterial activity against Enterococcus faecalis ATCC 29212 (E. f. 034) vancomycin sensitive. It is filed as functional. The gist of the method: (§1)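 Broth microdilution MIC per NCCLS guidelines in Mueller Hinton medium. Doubling dilutions from 256 to 1 μg/mL, inoculum (1–5) × 10⁵ CFU/mL, incubated overnight in ambient air at 35 °C. MIC is the lowest concentration giving complete growth inhibition. Linezolid and vancomycin served as controls.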

In test [2] the test system is Enterococcus faecium. Kind of test: In vitro antibacterial activity against Enterococcus faecium ATCC 12202 (E.fm 154) vancomycin resistant. It is filed as functional, enterococcus fecium. In outline: as §1
For test [3], the system named is Mus musculus. Kind of test: In vivo antibacterial activity in a murine systemic infection model. It is filed as functional. The gist of the method:
(§2)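 Female Swiss Albino mice (22–25 g, n = 6) were infected intraperitoneally with 0.5 mL S. aureus ATCC 29213. The inoculum was grown 2–3 h at 35 °C in BHI broth and adjusted to 100 × LD50 in 5% hog gastric mucin. Compound was suspended in 0.25% carboxymethyl cellulose and given orally 1 and 6 h post-infection; controls received saline. Cumulative mortality was scored over 48 h, and ED50 was derived by linear regression.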

Test [4] concerns Staphylococcus aureus. Kind of test: In vitro antibacterial activity against methicillin resistant Staphylococcus aureus ATCC 33591 (S. a. 019). The format is functional. The gist of the method: as §1
The subject of test [5] is Staphylococcus aureus. Description: In vitro antibacterial activity against Staphylococcus aureus ATCC 49951 (S. a. 213). It is filed as functional. In outline:
as §1

Test [6] deals with Enterococcus faecalis. Kind of test: In vitro antibacterial activity against Enterococcus faecalis NCTC 12201 (E. f. 153) vancomycin resistant. The format is functional. In outline: as §1
Test [7] has as its system Staphylococcus aureus. Kind of test: In vitro antibacterial activity against Staphylococcus aureus ATCC 29213 (S. a. 035). The format is functional. In outline: (§3)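 Broth microdilution per NCCLS guidelines in Mueller Hinton medium. Doubling dilutions 256–1 μg/mL; inoculum (1–5) × 10⁵ CFU/mL; plates incubated overnight at 35 °C in ambient air. MIC read as the lowest concentration giving complete growth inhibition. Linezolid and vancomycin served as controls.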

The test system of test [8] is Enterococcus faecalis. Description: In vitro antibacterial activity against Enterococcus faecalis ATCC 29212 (E. f. 153) vancomycin sensitive. The format is functional. In outline: as §3
In test [9] the test system is Mus musculus. Kind of test: In vivo antibacterial activity in a murine systemic infection model (95%confidence limits). The format is functional. The gist of the method:
as §2

Structures are written as SMILES. In brackets after ≈: the same amount, converted by molar mass.

As to `C/C(S)=N\C[C@H]1CN(c2cc(F)c3c(c2)OC[C@@H]2CCCN32)C(=O)O1`, the MIC (as a rule, the lowest concentration that inhibits growth of the organism) came out at 1 µg/mL (≈ 2.74 µM) in test [1]; 1 µg/mL (≈ 2.74 µM) in test [2]; 0.5 µg/mL (≈ 1.37 µM) in test [4]; 0.5 µg/mL (≈ 1.37 µM) in [5]; 1 µg/mL (≈ 2.74 µM) in test [6]; 0.5 µg/mL (≈ 1.37 µM) in test [7]. Also, the 50% effect level in test [3] (ED50) was put at a dose of 30 mg/kg.

`O=C1O[C@@H](C/N=C/S)CN1c1cc(F)c2c(c1)OC[C@@H]1CCCN21`: the MIC amounted to 1 µg/mL (≈ 2.85 µM) in test [1]; 2 µg/mL (≈ 5.69 µM) in [2]; 1 µg/mL (≈ 2.85 µM) in test [4]; 1 µg/mL (≈ 2.85 µM) in test [5]; 1 µg/mL (≈ 2.85 µM) in test [6]; 1 µg/mL (≈ 2.85 µM) in test [7]. Besides, it took a dose of 9.07 mg/kg to reach the 50% effect level in test [3] (ED50).

For `CCC(=O)NC[C@H]1CN(c2cc(F)c3c(c2)OC[C@@H]2CCCN32)C(=O)O1`, the MIC amounted to 4 µg/mL (≈ 11 µM) in [1]; 8 µg/mL (≈ 22 µM) in [2]; 2 µg/mL (≈ 5.5 µM) in test [4]; 4 µg/mL (≈ 11 µM) in test [5]; 8 µg/mL (≈ 22 µM) in test [6]; 4 µg/mL (≈ 11 µM) in test [7]. Besides, the ED50 (in general, the dose at which the effect has come halfway, by size or by number of responders) in test [3] came out at 16 mg/kg.

`CC/C(S)=N\C[C@H]1CN(c2cc(F)c3c(c2)OC[C@@H]2CCCN32)C(=O)O1`: the MIC in test [1] is 0.5 µg/mL (≈ 1.32 µM); in [2], 0.5 µg/mL (≈ 1.32 µM); in test [4], 0.5 µg/mL (≈ 1.32 µM); in test [5], 0.5 µg/mL (≈ 1.32 µM); in [6], 0.5 µg/mL (≈ 1.32 µM); in [7] it was 1 µg/mL (≈ 2.64 µM). The compound also returned an ED50 in [3] of 30 mg/kg.

Regarding `O=C(CCl)NC[C@H]1CN(c2cc(F)c3c(c2)OC[C@@H]2CCCN32)C(=O)O1`, the MIC in [1] came to 2 µg/mL (≈ 5.21 µM); in test [2], 2 µg/mL (≈ 5.21 µM); in test [4], 1 µg/mL (≈ 2.61 µM); in test [7], 1 µg/mL (≈ 2.61 µM); in test [8], 2 µg/mL (≈ 5.21 µM).

`CC(=O)NC[C@H]1CN(c2cc(F)c3c(c2)OC[C@@H]2CCCN32)C(=O)O1`: the MIC in test [1] turned out to be 2 µg/mL (≈ 5.72 µM); in [2], 4 µg/mL (≈ 11.4 µM); in test [4] it was 1 µg/mL (≈ 2.86 µM); in [5], 2 µg/mL (≈ 5.72 µM); in test [6], 2 µg/mL (≈ 5.72 µM); in test [7] it was 2 µg/mL (≈ 5.72 µM). Besides, in [3], it took a dose of 8.6 mg/kg to reach the 50% effect level (ED50).

For `CC(=O)NC[C@H]1CN(c2ccc(N3CCOCC3)c(F)c2)C(=O)O1` [LINEZOLID], the MIC in test [2] stood at 2 µg/mL (≈ 5.93 µM); in [4], 1 µg/mL (≈ 2.96 µM). The same compound yielded an ED50 in [3] of 3.91 mg/kg.

Consider `O=C(NC[C@H]1CN(c2ccc3c(c2)OC[C@@H]2CCCN32)C(=O)O1)C(F)F`, for which the MIC in [1] was determined as 4 µg/mL (≈ 10.9 µM); in test [2], 4 µg/mL (≈ 10.9 µM); in test [4] it was 2 µg/mL (≈ 5.44 µM); in test [7] it was 4 µg/mL (≈ 10.9 µM); in [8], 4 µg/mL (≈ 10.9 µM).

As to `C=CC(=O)NC[C@H]1CN(c2cc(F)c3c(c2)OC[C@@H]2CCCN32)C(=O)O1`, the MIC in test [1], in test [2], in [4], in test [5], in test [6] and in test [7] was 4 µg/mL (≈ 11.1 µM) in each case. This compound also showed a 50% effective dose (ED50) in [3] of 30 mg/kg.

Consider `CN[C@H](CC(C)C)C(=O)N[C@H]1C(=O)N[C@@H](CC(N)=O)C(=O)N[C@H]2C(=O)N[C@H]3C(=O)N[C@H](C(=O)N[C@H](C(=O)O)c4cc(O)cc(O)c4-c4cc3ccc4O)[C@H](O)c3ccc(c(Cl)c3)Oc3cc2cc(c3O[C@@H]2O[C@H](CO)[C@@H](O)[C@H](O)[C@H]2O[C@H]2C[C@](C)(N)[C@H](O)[C@H](C)O2)Oc2ccc(cc2Cl)[C@H]1O` [VANCOMYCIN], for which the MIC in test [1] was 2 µg/mL (≈ 1.38 µM); in [2] it was above 32 µg/mL; in test [8], 2 µg/mL (≈ 1.38 µM). In addition, the ED50 in test [9] worked out at 3.93 mg/kg.

`CCC/C(S)=N\C[C@H]1CN(c2cc(F)c3c(c2)OC[C@@H]2CCCN32)C(=O)O1`: the MIC in [1] was 1 µg/mL (≈ 2.54 µM); in test [2], 1 µg/mL (≈ 2.54 µM); in test [4], 1 µg/mL (≈ 2.54 µM); in test [5] it was 2 µg/mL (≈ 5.08 µM); in test [6], 1 µg/mL (≈ 2.54 µM); in test [7], 2 µg/mL (≈ 5.08 µM). Besides, it took a dose of 30 mg/kg to reach the 50% effect level in [3] (ED50).

For `CCO/C(S)=N\C[C@H]1CN(c2cc(F)c3c(c2)OC[C@@H]2CCCN32)C(=O)O1`, the MIC in test [1] was determined as 2 µg/mL (≈ 5.06 µM); in test [2], 2 µg/mL (≈ 5.06 µM); in test [4] it was 1 µg/mL (≈ 2.53 µM); in test [5] it was 2 µg/mL (≈ 5.06 µM); in test [7], 2 µg/mL (≈ 5.06 µM); in test [8], 2 µg/mL (≈ 5.06 µM).

As to `CCCCO/C(S)=N\C[C@H]1CN(c2cc(F)c3c(c2)OC[C@@H]2CCCN32)C(=O)O1`, the MIC in test [1], in test [2], in test [4], in test [5], in test [7] and in test [8] was above 32 µg/mL each time.

`O=C(NC[C@H]1CN(c2ccc3c(c2)OC[C@@H]2CCCN32)C(=O)O1)C(Cl)Cl`: the MIC in test [1] was 8 µg/mL (≈ 20 µM); in [2], 8 µg/mL (≈ 20 µM); in test [4], 4 µg/mL (≈ 9.99 µM); in [7] it was 4 µg/mL (≈ 9.99 µM); in [8] it was 8 µg/mL (≈ 20 µM).

With `CC(C)O/C(S)=N\C[C@H]1CN(c2cc(F)c3c(c2)OC[C@@H]2CCCN32)C(=O)O1`, the MIC in test [1], in test [2], in test [4], in test [5], in test [7] and in test [8] was 8 µg/mL (≈ 19.5 µM) each time.

As to `O=C1O[C@@H](C/N=C(/S)N2CCSCC2)CN1c1cc(F)c2c(c1)OC[C@@H]1CCCN21`, the MIC in test [1], in test [2], in [4], in test [5], in test [6] and in test [7] was 16 µg/mL (≈ 35.4 µM) in each case.

Turning to `O=C1O[C@@H](C/N=C(/S)N2CCCC2)CN1c1cc(F)c2c(c1)OC[C@@H]1CCCN21`, the MIC in test [1], in [2], in test [4], in test [5], in test [6] and in test [7] was 32 µg/mL (≈ 76.1 µM) each time.

For the compound `O=C(CCl)NC[C@H]1CN(c2ccc3c(c2)OC[C@@H]2CCCN32)C(=O)O1`, the MIC in [1] was 4 µg/mL (≈ 10.9 µM); in test [2], 8 µg/mL (≈ 21.9 µM); in test [4] it was 2 µg/mL (≈ 5.47 µM); in [7], 4 µg/mL (≈ 10.9 µM); in test [8] it was 4 µg/mL (≈ 10.9 µM).

Regarding `CC(C)C(=O)NC[C@H]1CN(c2cc(F)c3c(c2)OC[C@@H]2CCCN32)C(=O)O1`, the MIC in [1] turned out to be 16 µg/mL (≈ 42.4 µM); in test [2], 16 µg/mL (≈ 42.4 µM); in test [4] it was 8 µg/mL (≈ 21.2 µM); in test [5], 8 µg/mL (≈ 21.2 µM); in test [6], 16 µg/mL (≈ 42.4 µM); in [7], 8 µg/mL (≈ 21.2 µM).

For `C/N=C(\S)NC[C@H]1CN(c2cc(F)c3c(c2)OC[C@@H]2CCCN32)C(=O)O1`, the MIC worked out at 2 µg/mL (≈ 5.26 µM) in test [1]; 4 µg/mL (≈ 10.5 µM) in test [2]; 2 µg/mL (≈ 5.26 µM) in test [4]; 4 µg/mL (≈ 10.5 µM) in test [5]; 4 µg/mL (≈ 10.5 µM) in test [6]; 4 µg/mL (≈ 10.5 µM) in test [7].

For the compound `COC(=O)NC[C@H]1CN(c2cc(F)c3c(c2)OC[C@@H]2CCCN32)C(=O)O1`, the MIC in test [1], in [2], in test [4], in test [5], in test [6] and in test [7] was 2 µg/mL (≈ 5.47 µM) in each case. The ED50 in test [3] was found to be 3.3 mg/kg.

As for `CCCC(=O)NC[C@H]1CN(c2cc(F)c3c(c2)OC[C@@H]2CCCN32)C(=O)O1`, the MIC in test [1], in [2], in test [4], in [5], in [6] and in [7] was 4 µg/mL (≈ 10.6 µM) each time.
